Source: paper PMC3920952 (Cell Death & Disease, 2013)

Columns and labels:
Jurkat cells [1] = assay: Cell death by propidium iodide staining and flow cytometry; type: cell-based; conditions: 15 μM, 18 h, 0.5% FBS; mean of three independent experiments
Method in brief: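 Cells seeded at 4×10^5/ml in medium with 0.5% FBS and exposed for 18 h to TAT-fused truncated test peptides (15 μM) or TAT alone. Cells were washed in PBS and resuspended in PI solution (50 μg/ml PI, 0.1% sodium citrate, 0.1% Triton X-100). Flow cytometry gave the sub-G1 fraction. Mean ± S.D. of three independent experiments; two-tailed Student's t-test versus TAT.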

Jurkat cells [2] = assay: ATP-based cell viability assay
Method in brief: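 Jurkat cells (RPMI, 10% FBS, 1.5 mmol/l L-glutamine) seeded in half-surface 96-well plates. Treated overnight/18 h with test peptide, TAT-only peptide or vehicle under low serum (0.5–5% FBS). Single-concentration runs used 15 μM. ATP measured by CellTiter-Glo luminescence and expressed as % of vehicle-treated control. Single-concentration values are mean ± S.D. of four independent experiments.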

Jurkat cells [3] = assay: Trypan blue exclusion assay; type: cell-based
Method in brief: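 Jurkat cells cultured in 96-well plates and treated with TAT or test peptide overnight (10–15 μM range). In the caspase-inhibitor arm, cells were preincubated 30 min with zVAD-fmk or vehicle, then treated 17 h (TAT 10 μM). Suspended cells were mixed 1:1 with 0.4% Trypan blue, and viable cells were counted on a TC10 automated counter.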

[4] = Particle size by dynamic light scattering; type: physicochemical; conditions: PBS pH 7.4, 25 °C
Method in brief: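 Test peptide at 60 μM in PBS, pH 7.4, at 25 °C was filtered and degassed, then scanned in a 1-mm path quartz cuvette. 90° light scattering was recorded for 3 min. Particle radius was derived by CONTIN analysis of the DLS data.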

K562 cells = assay: Trypan blue exclusion assay; type: cell-based; conditions: 20 μM, 15-min treatment
Method in brief: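 K562 cells were exposed to 20 μM test peptide or TAT in medium with 0.5% FBS, either over a time course (minutes) or for 18 h. Cells in suspension were mixed 1:1 with 0.4% Trypan blue. Viable (dye-negative) cells were counted on an automated cell counter. Values are mean ± S.D.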

[5] = Tolerability in xenograft-bearing mice; type: in vivo, nu/nu mice; conditions: mice treated for 18 days, 2.0 and 8.0 mg/kg daily i.p.
Method in brief: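 HCT116 cells (1×10^6) injected s.c. into the right flank of 7–8-week-old female nu/nu mice. After 1 week, mice were randomized into four groups of eight. Groups received daily i.p. test peptide (2.0 or 8.0 mg/kg) or TAT (1.3 or 5.3 mg/kg) for 18 days. Body weight was monitored. Liver, brain, heart, lung and spleen sections were assessed by H&E staining.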

Question: For CTADMS [killerFLIP-C], which “cell death (PI staining)” value (Jurkat cells [1]) is on record?
Answer: 14.6%

Question: For FALFCTSW [scrambled killerFLIP-E], which “relative ATP levels compared with vehicle-treated cells” value (Jurkat cells [2]; 18 h, comparison with scrambled variant (Figure 4c), concentration not given) is on record?
Answer: 12.7%

Question: Which results are given for YGRKKRRQRRR [TAT, reference compound]?
Answer: cells excluding Trypan blue (Jurkat cells [3]; 10 μM TAT, 17 h, no zVAD-fmk): 78%; cell death (Trypan blue exclusion) (Jurkat cells [3]; 10 μM, 17 h): did not induce cell death; Trypan blue-negative cells (Jurkat cells [3]; 20 μM, 15-min treatment): 75.2%; self-assembly into micelles in aqueous solution (DLS) [4]: does not; Trypan blue-negative cells (K562 cells): 83%

Question: Which results are given for YGRKKRRQRRRREADFFWSLCTADMS [killerFLIP]?
Answer: cell death, share of Jurkat cells (Trypan blue exclusion) (Jurkat cells [3]; 10–15 μM, overnight): ~50%; tolerability [5]: generally well tolerated; effect on cell viability (relative ATP levels) (Jurkat cells [2]; overnight treatment, various concentrations, low serum (0.5–5% FBS)): concentration-dependent decrease in cell viability

B1: HGS-ETR2: agonistic anti-TRAIL-R2 antibody used as a positive control for apoptotic cell death (antibody, chains of the INN, looked up, V domains shown)
VH: EVQLVQSGGGVERPGGSLRLSCAASGFTFDDYGMSWVRQAPGKGLEWVSGINWNGGSTGYADSVKGRVTISRDNAKNSLYLQMNSLRAEDTAVYYCAKILGAGRGWYFDLWGKGTTVTVSS
VL: SSELTQDPAVSVALGQTVRITCQGDSLRSYYASWYQQKPGQAPVLVIYGKNNRPSGIPDRFSGSSSGNTASLTITGAQAEDEADYYCNSRDSSGNHVVFGGGTKLTVL
Question: For B1, which Trypan blue-negative cells (Jurkat cells [3]; HGS-ETR2 1 μg/ml, 17 h, after 30 min pre-treatment with 20 μM zVAD-fmk) is on record?
Answer: 70%

Question: What about the Trypan blue-negative cells (Jurkat cells [3]; HGS-ETR2 1 μg/ml, 17 h, no zVAD-fmk) of the same molecule?
Answer: 11%
